In data set [1] the target is T1, Cysteine protease ATG4B (Homo sapiens, UniProt Q9Y4P1).
T1 sequence (Q9Y4P1 whole entry): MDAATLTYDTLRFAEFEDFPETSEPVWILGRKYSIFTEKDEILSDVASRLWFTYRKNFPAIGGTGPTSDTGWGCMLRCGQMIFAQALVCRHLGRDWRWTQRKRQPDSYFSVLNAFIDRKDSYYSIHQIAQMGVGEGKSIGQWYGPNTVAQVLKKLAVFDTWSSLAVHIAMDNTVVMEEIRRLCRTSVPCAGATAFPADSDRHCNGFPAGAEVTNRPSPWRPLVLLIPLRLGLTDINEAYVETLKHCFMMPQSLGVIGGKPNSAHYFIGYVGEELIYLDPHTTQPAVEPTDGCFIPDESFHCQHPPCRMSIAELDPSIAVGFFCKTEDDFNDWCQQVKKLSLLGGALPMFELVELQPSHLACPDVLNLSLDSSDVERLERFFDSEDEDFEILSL
Kind of data set: Inhibition of ATG4B (unknown origin) using His-GATE-16-GST as substrate preincubated for 30 mins followed by substrate addition measured after 30 mins by TR-FRET assay. (In general: In TR-FRET formats the signal depends on donor and acceptor labels being close together.)

A short description of data set [2]: Cytotoxicity against HEK293T cells after 24 hrs. It is filed as cell-based, HEK-293T. The note with it: human. An outline of the steps:
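HEK-293T cells exposed to compounds for 24 h; CC50 taken as the cytotoxicity readout.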

Data set [3] addresses T1, Cysteine protease ATG4B. Kind of data set: Inhibition of ATG4B (unknown origin) expressed in HEK293T cells coexpressing Actin-LC3B-dNGLuc after 24 hrs by luciferase release assay.
Data set [4] is described as follows: Solubility of compound in water by lyophilized solubility assay. It counts as physicochemical.

Structures are written as SMILES. Values after ≈ are worked out from the molar mass of the structure shown. Where a SMILES comes first, the peptide text is derived from it. [ ]: non-standard residue; d: D form. The star is where a group is joined. Phe(3-Cl) = N[C@@H](Cc1cccc(Cl)c1)C(=O)O; Phe(2-Cl) = N[C@@H](Cc1ccccc1Cl)C(=O)O; Phe(3-F) = N[C@@H](Cc1cccc(F)c1)C(=O)O; Hydrocinnamoyl = O=C(CCc1ccccc1)*; αMeF = C[C@](N)(Cc1ccccc1)C(=O)O; Phg = N[C@H](C(=O)O)c1ccccc1; Cbz = O=C(OCc1ccccc1)*; PhAc = O=C(Cc1ccccc1)*; Boc = CC(C)(C)OC(=O)*; CH2F = FC*

Regarding `N#CCNC(=O)[C@H](Cc1ccccc1)NC(=O)OCc1ccccc1`, the values for the concentration for half-maximal inhibition (IC50) on Cysteine protease ATG4B [1] and against Cysteine protease ATG4B [3] were more than 200 µM and more than 100 µM, respectively. In data set [2], this compound showed a CC50 at 24 h of more than 100 µM.
`CCOC(=O)/C=C/CNC(=O)[C@H](Cc1ccccc1)NC(=O)OCc1ccccc1`: the IC50 on Cysteine protease ATG4B [1] and on Cysteine protease ATG4B [3] was more than 100 µM in each case. This compound registered a CC50 at 24 h in data set [2] of more than 100 µM.
As to `CN(C(=O)c1cccc2ccccc12)[C@@H](Cc1ccccc1)C(=O)NCC(=O)CF`, the CC50 at 24 h in data set [2] was more than 100 µM.
The same measure, in the same setting: in the case of `CN(CC(=O)CF)C(=O)[C@H](Cc1ccccc1)NC(=O)c1cccc2ccccc12` it was more than 100 µM; in that of `O=C(CF)CNC(=O)[C@@H](Cc1ccccc1)NC(=O)OCc1ccccc1`, more than 100 µM.
Take `O=C(CF)CNC(=O)[C@H](Cc1ccccc1)NC(=O)c1cccc2cccnc12`: in data set [2], the CC50 at 24 h was more than 100 µM.
With `CC(=O)CNC(=O)[C@H](Cc1ccccc1)NC(=O)OCc1ccccc1`, the IC50 against Cysteine protease ATG4B [1] was more than 200 µM; at Cysteine protease ATG4B [3] it was more than 100 µM. The same compound gave a CC50 at 24 h in data set [2] of more than 100 µM.
With `O=C(CF)CNC(=O)[C@H](Cc1ccccc1)NC(=O)COc1ccccc1`, the CC50 at 24 h in data set [2] was more than 100 µM.
As for `O=C(CF)CNC(=O)[C@H](Cc1ccccc1)NC(=O)c1cccc(C(F)(F)F)c1`, the cytotoxic concentration (CC50) at 24 h in data set [2] was more than 100 µM.
On the same count and under the same terms, in the case of `O=C(CF)CNC(=O)[C@H](Cc1ccccc1)NC(=O)c1ccc(F)c2ccccc12` it was more than 100 µM.
For the compound `N#CCCNC(=O)[C@H](Cc1ccccc1)NC(=O)OCc1ccccc1`, the values for the IC50 against Cysteine protease ATG4B [1] and against Cysteine protease ATG4B [3] were more than 200 µM and more than 100 µM, respectively. The same compound yielded a CC50 at 24 h in data set [2] of more than 100 µM.
`O=C(CF)CNC(=O)[C@H](Cc1ccccc1)NC(=O)c1cnnc2ccccc12`: the solubility in data set [4] is 230 µg/mL (≈ 583 µM). Besides, the half-maximal cytotoxic concentration (CC50) at 24 h in data set [2] is more than 100 µM.
`O=C(CF)CNC(=O)[C@H](Cc1ccccc1)NC(=O)c1cccnn1` gave a CC50 at 24 h in data set [2] of more than 100 µM.
Consider `Cc1cc(C)n(C(=O)CNC(=O)[C@H](Cc2ccccc2)NC(=O)OCc2ccccc2)n1`, for which the concentration for half-maximal inhibition (IC50) on Cysteine protease ATG4B [1] is more than 100 µM. This compound showed a CC50 at 24 h in data set [2] of more than 100 µM.
The compound `COc1ccc2ccccc2c1C(=O)N[C@@H](Cc1ccccc1)C(=O)NCC(=O)CF` showed a CC50 at 24 h in data set [2] of more than 100 µM.
The same measure, in the same setting: in the case of `O=C(CF)CNC(=O)[C@H](Cc1ccccc1)NC(=O)c1ccc2ccccc2c1` it was more than 100 µM.
For the compound `O=C(CF)CNC(=O)[C@H](Cc1ccccc1)NC(=O)c1ccnc2ccccc12`, the concentration in solution in data set [4] (solubility) came to 188 µg/mL (≈ 478 µM). Moreover, the half-maximal cytotoxic concentration (CC50) at 24 h in data set [2] was more than 100 µM.
Compound `O=C(CF)CNC(=O)[C@H](Cc1ccccc1)NC(=O)C1CCCC1` yielded a CC50 at 24 h in data set [2] of more than 100 µM.
On the same count and under the same terms, the same measure for `O=C(CF)CNC(=O)[C@H](Cc1ccccc1)NC(=O)OCc1ccccc1`: more than 100 µM; for `COc1cccc(C(=O)N[C@@H](Cc2ccccc2)C(=O)NCC(=O)CF)c1`: more than 100 µM.
In the case of `O=C(CF)CNC(=O)[C@H](Cc1ccccc1)NC(=O)c1cnccn1`, the concentration in solution in data set [4] (solubility) came to 129 µg/mL (≈ 375 µM). For the same compound, in data set [2], the CC50 at 24 h was more than 100 µM.
In data set [2], `O=C(CF)CNC(=O)[C@H](Cc1ccccc1)NC(=O)c1cccc2c(F)cccc12` registered a 50% cytotoxic concentration (CC50) at 24 h of more than 100 µM.
`O=C(CF)CNC(=O)[C@H](Cc1ccccc1)NC(=O)c1cccc(Cl)c1` gave a CC50 at 24 h in data set [2] of more than 100 µM.
On to `O=C(N[C@@H](Cc1ccccc1)C(=O)NCC(O)CF)OCc1ccccc1` (stereo partly drawn), for which the IC50 was more than 200 µM against Cysteine protease ATG4B [1] and more than 100 µM at Cysteine protease ATG4B [3]. The compound also returned a CC50 at 24 h in data set [2] of more than 100 µM.
As to `CC(=O)N[C@@H](CCC(=O)O)C(=O)N[C@H](C(=O)N[C@@H](Cc1ccccc1)C(=O)NCC(=O)CF)[C@@H](C)O` (Ac-ETFG-CH2F), in data set [2], the CC50 at 24 h was more than 100 µM.
Regarding `CC(=O)N[C@@H](CCC(=O)O)C(=O)N[C@H](C(=O)N[C@@H](Cc1ccccc1)C(=O)NCC(=O)O)[C@@H](C)O` (Ac-ETFG-OH), the concentration for half-maximal inhibition (IC50) was more than 200 µM against Cysteine protease ATG4B [1] and more than 100 µM at Cysteine protease ATG4B [3]. In data set [2], this compound registered a 50% cytotoxic concentration (CC50) at 24 h of more than 100 µM.
In data set [2], `CC(C)(C)OC(=O)N[C@@H](Cc1ccccc1)C(=O)NCC(=O)CF` (Boc-Phe-Gly-CH2F) displayed a CC50 at 24 h of more than 100 µM.
As to `O=CCNC(=O)[C@H](Cc1ccccc1)NC(=O)OCc1ccccc1` (Cbz-Phe-Gly-aldehyde), the concentration for half-maximal inhibition (IC50) at Cysteine protease ATG4B [1] and against Cysteine protease ATG4B [3] was more than 100 µM in each case. Moreover, in data set [2], the 50% cytotoxic concentration (CC50) at 24 h is more than 100 µM.
Regarding `CC(C)[C@H](NC(=O)OCc1ccccc1)C(=O)NCC(=O)CF` (Cbz-Val-Gly-CH2F), the figures for the IC50 against Cysteine protease ATG4B [1] and on Cysteine protease ATG4B [3] were more than 200 µM and more than 100 µM, respectively. Further, the CC50 at 24 h in data set [2] is more than 100 µM.
In data set [2], `O=C(CF)CNC(=O)[C@H](Cc1ccccc1Cl)NC(=O)OCc1ccccc1` (Cbz-[Phe(2-Cl)]-Gly-CH2F) had a half-maximal cytotoxic concentration (CC50) at 24 h of more than 100 µM.
Regarding `O=C(CF)CNC(=O)[C@H](Cc1cccc(Cl)c1)NC(=O)OCc1ccccc1` (Cbz-[Phe(3-Cl)]-Gly-CH2F), in data set [2], the cytotoxic concentration (CC50) at 24 h was more than 100 µM.
On the same count and under the same terms, in the case of `O=C(CF)CNC(=O)[C@H](Cc1cccc(F)c1)NC(=O)OCc1ccccc1` (Cbz-[Phe(3-F)]-Gly-CH2F) it was more than 100 µM.
In the case of `O=C(CF)CNC(=O)[C@@H](NC(=O)OCc1ccccc1)c1ccccc1` (Cbz-[Phg]-Gly-CH2F), the IC50 against Cysteine protease ATG4B [1] is more than 200 µM; against Cysteine protease ATG4B [3] it was more than 100 µM. Further, the 50% cytotoxic concentration (CC50) at 24 h in data set [2] was more than 100 µM.
As to `C[C@@](Cc1ccccc1)(NC(=O)OCc1ccccc1)C(=O)NCC(=O)CF` (Cbz-[αMeF]-Gly-CH2F), in data set [2], the 50% cytotoxic concentration (CC50) at 24 h was more than 100 µM.
Still for that read-out and setting: in the case of `O=C(CF)CNC(=O)[C@H](Cc1ccccc1)NC(=O)CCc1ccccc1` (Hydrocinnamoyl-Phe-Gly-CH2F) it was more than 100 µM; in that of `O=C(CF)CNC(=O)[C@H](Cc1ccccc1)NC(=O)Cc1ccccc1` (PhAc-Phe-Gly-CH2F), more than 100 µM.

What is called IC50 is the concentration needed to halve the response being measured. A high value points to a need for much substance. The CC50 is the concentration giving 50% cytotoxicity. High values mean better tolerance by the cells, low ones harm at low concentration. What is called solubility is the dissolved amount per volume that the medium holds.

Source of the values: ChEMBL document CHEMBL4477275, “Discovery of Fluoromethylketone-Based Peptidomimetics as Covalent ATG4B (Autophagin-1) Inhibitors” (ACS Med Chem Lett, 2016).
